Screening results deposited in PubChem BioAssay by Broad Institute.
This is a sample that favours compounds with a hit; in the whole collection about 0.86% have one here.
Rtt109 Vps75 = inhibitors of C. albicans Rtt109/Vps75 HAT, primary screen, biochemical, ThioGlo CoA-SH fluorescence, plate reader | 330,000 tested, 0.16% active | purified Rtt109/Vps75, 4 h | AID 540336, 2011 | inhibition, % at 34.9 µM;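 active = inhibition of at least 50% in every replicate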
miR122 inh = miR-122 Renilla sensor signal increase in Huh7, primary screen, miR-122 inhibitor project, cell-based, single point, plate reader. AID 602342, 2012. activation (reporter increase), % at 12.5 µM. Huh7 miR-122 Renilla luciferase sensor, 48 h; neutral wells = 0, positive control = 100. 340,000 tested, 0.3% active;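 active = mean replicate activation score at least 90 and every replicate individually at or above 90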;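 note: higher luciferase means less miR-122 activity so hits act as miR-122 inhibitors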
S100A4 MyoIIA = inhibitors of S100A4-myosin IIA peptide binding, primary screen, biochemical, fluorescence polarization, TAMRA-MyoIIA peptide; Protein S100-A4 (Homo sapiens), P26447; inhibition, % at 10.7 µM; 360,000 tested, 0.14% active;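 active = mean inhibition of at least 70% across replicates, with every replicate also reaching that level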
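Material: human S100A4 monomer with TAMRA-labelled myosin IIA peptide; buffer or medium: HEPES pH 7.2 with CaCl2, KCl, NaCl, DTT, Triton; compound dosing: one concentration per compound; schedule: 5 min incubation before reading; benchmarks: neutral control DMSO, positive control TFP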
MLL AF4-AF9 inh = inhibitors of AF4 peptide binding to AF9, primary screen, biochemical, AlphaScreen, biotin-AF4 peptide, FLAG-AF9, single point; Protein AF-9 (Homo sapiens), P42568; inhibition, % at 10 µM; 350,000 tested, 0.47% active; AID 651704, 2012;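 active = every replicate reaching a set inhibition limit, whatever the replicate mean, cut at about 25% in these data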;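 note: 0% = plate neutral control median and 100% = total signal loss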
Target sequence (P42568 whole entry, looked up): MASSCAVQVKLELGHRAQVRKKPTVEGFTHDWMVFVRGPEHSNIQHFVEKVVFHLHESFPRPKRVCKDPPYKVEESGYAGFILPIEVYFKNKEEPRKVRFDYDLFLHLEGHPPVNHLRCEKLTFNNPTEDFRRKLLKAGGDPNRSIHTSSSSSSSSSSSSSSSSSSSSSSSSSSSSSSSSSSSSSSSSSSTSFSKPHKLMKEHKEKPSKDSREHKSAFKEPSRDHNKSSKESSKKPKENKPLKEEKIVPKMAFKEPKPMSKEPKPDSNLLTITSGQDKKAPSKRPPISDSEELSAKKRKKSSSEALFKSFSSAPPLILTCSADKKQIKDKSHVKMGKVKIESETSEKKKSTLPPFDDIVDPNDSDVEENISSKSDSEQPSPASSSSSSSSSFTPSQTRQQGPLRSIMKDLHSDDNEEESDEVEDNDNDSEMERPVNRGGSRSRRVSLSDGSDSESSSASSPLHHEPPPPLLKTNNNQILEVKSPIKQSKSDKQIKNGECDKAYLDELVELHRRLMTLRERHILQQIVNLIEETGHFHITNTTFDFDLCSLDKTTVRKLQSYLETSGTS
ERAP1 inh = human ERAP1 aminopeptidase inhibitors, primary screen, biochemical, single point, plate reader; Endoplasmic reticulum aminopeptidase 1 (Homo sapiens), Q9NZ08; recombinant ERAP1, Leu-AMC fluorescence, 60 min; inhibition, % at 10.7 µM; 340,000 tested, 0.15% active; AID 652197, 2013;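 active = mean replicate inhibition of at least 30%, or all replicates individually reaching that 30% level; inactive = mean below 30% and not every replicate reaching it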;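 note: 0% = neutral control wells and 100% = L-leucinethiol positive control wells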
An asterisk follows results filed as active; x = no result given; ! = repeats disagree; [ ] = remark or other dose.

SMILES	Rtt109 Vps75	miR122 inh	S100A4 MyoIIA	MLL AF4-AF9 inh	ERAP1 inh
COc1ccc(-c2c(C)nn3c(C)cc(C)nc23)cc1	58*	-5	-4	-1	1
C[C@H]1CN([C@@H](C)CO)C(=O)Cc2cc(NS(=O)(=O)c3cccs3)ccc2O[C@H]1CN(C)S(=O)(=O)c1cccs1	x	1[16.7 µM]	x	x	x
Cc1ccc(S(=O)(=O)Nc2ccc3c(c2)C(=O)N([C@H](C)CO)C[C@@H](C)[C@H](CN(C)S(=O)(=O)c2ccccc2)OCCCC[C@H](C)O3)cc1	x	-2[16.7 µM]	-3	-2	0
Cc1ccc(S(=O)(=O)Nc2ccc3c(c2)OCCO3)cc1C	-3	x	6	-1	-1
CC(=O)N1[C@H](C(=O)N[C@H](C)c2ccccc2)[C@@H](CO)[C@@H]2Cn3c(cccc3=O)[C@@H]21	x	10[16.7 µM]	110*	0	0
O=C(C[C@@H]1CC[C@@H](NC(=O)CC2CC2)[C@H](CO)O1)NCc1ccc(Cl)cc1	x	x	135*	-13	4
CCC(=O)Nc1ccc2c(c1)C(=O)N(C)C[C@H](OC)[C@@H](C)CN(CCC(F)(F)F)[C@@H](C)CO2	x	x	-1	-1	-2
COc1ccc2nc(NC(=O)CN3C(=O)NC4(CCCCC4)C3=O)sc2c1	52*	1	-6	-2	5
Cc1cc(C=O)c(C)n1-c1ccc(Cl)c(C(=O)O)c1	0	4	-5	-9	32*
COc1ccc(S(=O)(=O)N(C)C[C@H]2Oc3ccc(NC(=O)CCCN(C)C)cc3C(=O)N([C@@H](C)CO)C[C@@H]2C)cc1	x	-2[16.7 µM]	21	-1	-3
O=C(C1CCCC1)N1CCCCN2[C@H](CO)[C@H](c3ccc(C#CC4(O)CCCC4)cc3)[C@@H]2C1	x	-26[16.7 µM]	3	-1	5
CN(C)CCCN(C(=O)c1ccco1)c1nc(-c2ccc(Cl)cc2)cs1	14	-16	-2	26*	6
Cc1ccnc(NCc2cc(C)ccc2O)c1	2	211*	0	-5	0
COCC#Cc1cnc2c(c1)C(=O)N([C@@H](C)CO)C[C@@H](C)[C@@H](CN(C)Cc1ccc3c(c1)OCO3)O2	x	20[16.7 µM]	-5	-1	6
CO[C@@H]1CN(C)C(=O)c2ccc(NC(=O)Nc3cccc(F)c3)cc2OC[C@@H](C)N(C(=O)Nc2c(C)noc2C)C[C@@H]1C	x	x	5	-20	1
CCN(CC)c1nc2c(c(=O)[nH]c(=O)n2C)n1CCOc1ccccc1	58*	0	-2	-5	-1
O=S(=O)(/N=C(/Nc1ccc(Cl)c(S(=O)(=O)N2CCOCC2)c1)c1ccc(F)cc1)c1ccccc1	8	121*	1	0	0
COc1ccc(S(=O)(=O)Nc2ccc3c(c2)CC(=O)N([C@@H](C)CO)C[C@H](C)[C@@H](CN(C)S(C)(=O)=O)O3)cc1	x	3[16.7 µM]	10	3	1
O=C1C(NS(=O)(=O)c2cccs2)=C(N2CCN(Cc3ccccc3)CC2)C(=O)c2ccccc21	8	x	-10	54*	x
CN(C)c1ccc(N=Nc2ccc(C(=O)O)cc2)cc1	3	x	-5	1	-1
CN=c1scc(-c2ccccc2F)n1/N=C/c1ccc[nH]1	33	-2	21	45*	-2
C[C@@H]1CCCCO[C@H](CN(C)Cc2ccncc2)[C@@H](C)CN([C@@H](C)CO)C(=O)c2cc(NC(=O)CCC(F)(F)F)ccc2O1	x	1[16.7 µM]	0	-4	5
C[C@@H]1CN([C@H](C)CO)C(=O)CCCn2cc(nn2)CO[C@@H]1CN(C)C(=O)Nc1cccc(C(F)(F)F)c1	x	1[16.7 µM]	x	x	x
CCS(=O)(=O)N1CCCCN2[C@@H](CO)[C@H](c3ccc(C#CC(C)(C)O)cc3)[C@@H]2C1	x	4[16.7 µM]	-3	-5	2
Cc1[nH]c2ccccc2c1CC#N	-14	-5	-2	3	0
SMILES	Rtt109 Vps75	miR122 inh	S100A4 MyoIIA	MLL AF4-AF9 inh	ERAP1 inh
CN(C)C(=O)[C@H]1[C@H](CO)[C@H]2Cn3c(cccc3=O)[C@@H]1N2C(=O)c1ccccc1	x	-3[16.7 µM]	126*	-1	2
Cc1c(Cl)cccc1NC(=O)CCCn1cnc([N+](=O)[O-])n1	-2	251*	0	0	x
COc1ccc(S(=O)(=O)N2CCCCCC2)cc1C(=O)N(C)Cc1ccc(F)cc1	4	x	-1	-1	-2
COc1ccc(C#Cc2cnc3c(c2)C(=O)N([C@@H](C)CO)C[C@@H](C)[C@@H](CN(C)C(=O)Nc2cccc(OC)c2)O3)cc1	x	-15[16.7 µM]	x	x	x
C[C@@H](NC(=O)C[C@@H]1CC[C@@H](NC(=O)C2CC2)[C@@H](CO)O1)c1ccccc1	x	x	-8	0	0
Cc1ccc2[nH]c(CNC(=O)C3CCCCC3)cc2c1	-8	135*	0	3	1
C[C@H](CO)N1C[C@H](C)[C@H](CN(C)CC2CC2)Oc2cc(/C=C/c3ccccc3)ccc2S1(=O)=O	x	-11[16.7 µM]	-23	26*	1
CCCCSCc1[nH]c(=O)[nH]c1C(=O)CCCCC(=O)OCC	x	-22	x	x	x
COc1ccc(S(=O)(=O)Nc2ccc(CC#N)cc2)cc1	-10	164*	x	x	x
CC(=O)Nc1ccc(S(=O)(=O)Nc2ccc3c(c2)n(C)c(=O)n3C)c(C)c1	-8	156*	1	0	-5
CCOC(=O)N1CCN(S(=O)(=O)c2cc(OCC)ccc2OCC)CC1	4	143*	x	x	x
CC(=O)N1c2c(cc(Br)cc2S(=O)(=O)NCc2ccc3c(c2)OCO3)CC1C (stereo unspecified)	-7	45	x	x	x
